{"source": "ChEMBL document CHEMBL1140861", "about": "“Short antisense oligonucleotides with novel 2'-4' conformationaly restricted nucleoside analogues show improved potency without increased toxicity in animals” (J Med Chem, 2009)", "key": {"[1]": {"test_system": "Mus musculus", "assay": "Hepatotoxicity in BALB/c mouse assessed as increase in liver ALT level at 60 mg/kg, ip after 72 hrs", "type": "toxicity, organism-based", "design": "dose 60 mg/kg, route intraperitoneal", "details": "in vivo"}, "[2]": {"test_system": "Mus musculus", "assay": "Reduction of PTEN mRNA level in BALB/c mouse liver at 60 mg/kg, ip after 72 hrs", "type": "functional, organism-based", "design": "dose 60 mg/kg"}, "[3]": {"test_system": "Mus musculus", "assay": "Reduction of PTEN mRNA level in BALB/c mouse liver at 37 mg/kg, ip after 72 hrs", "type": "functional, organism-based", "design": "dose 37 mg/kg"}, "[4]": {"species_on_record": "Mus musculus", "assay": "Binding affinity to mouse PTEN mRNA assessed as melting temperature", "outline": "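Tm of ASO–RNA duplex, i.e. melting temperature of the ASO hybridised to its complementary RNA.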"}, "[5]": {"test_system": "Mus musculus", "assay": "Reduction of PTEN mRNA level in ip dosed BALB/c mouse liver after 72 hrs", "type": "functional"}, "[6]": {"test_system": "bEND", "assay": "Reduction in mouse PTEN mRNA level expressed in mouse bEND cells", "type": "functional, cell-based", "outline": "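bEND mouse brain endothelial cells transfected with ASO using lipofectin; PTEN mRNA reduction measured over a dose range; IC50 taken from dose-response curves.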"}}, "note": "Activity calls are given as the source filed them. No cut-off for these calls is given here."}
{"smiles": "Cc1cn([C@@H]2O[C@@]3(COP(O)(=S)O[C@H]4[C@H]5OC[C@]4(COP(O)(=S)O[C@@H]4[C@H](O)[C@@H](COP(O)(=S)O[C@H]6[C@@H](O)[C@H](n7cnc8c(=O)[nH]c(N)nc87)O[C@@H]6COP(O)(=S)O[C@H]6[C@@H](O)[C@H](n7ccc(N)nc7=O)O[C@@H]6COP(O)(=S)O[C@H]6[C@@H](O)[C@H](n7ccc(N)nc7=O)O[C@@H]6COP(O)(=S)O[C@H]6C[C@H](n7cc(C)c(=O)[nH]c7=O)O[C@@H]6COP(O)(=S)O[C@H]6[C@@H](O)[C@H](n7ccc(N)nc7=O)O[C@@H]6COP(O)(=S)O[C@H]6C[C@H](n7cc(C)c(=O)[nH]c7=O)O[C@@H]6COP(O)(=S)O[C@H]6[C@@H](O)[C@H](n7cnc8c(=O)[nH]c(N)nc87)O[C@@H]6COP(O)(=S)O[C@H]6[C@@H](O)[C@H](n7cnc8c(=O)[nH]c(N)nc87)O[C@@H]6COP(O)(=S)O[C@H]6[C@@H](O)[C@H](n7cnc8c(N)ncnc87)O[C@@H]6COP(O)(=S)O[C@H]6[C@H]7OC[C@]6(COP(O)(=S)O[C@H]6[C@H]8OC[C@]6(CO)O[C@H]8n6cc(C)c(=O)[nH]c6=O)O[C@H]7n6cc(C)c(=O)[nH]c6=O)O[C@H]4n4cnc6c(N)ncnc64)O[C@H]5n4cc(C)c(=O)[nH]c4=O)CO[C@@H]2[C@@H]3O)c(=O)nc1N", "note": "(stereo partly drawn)", "values": [{"measurement": "Activity", "setting": "[1]", "value": "Non-toxic"}, {"measurement": "Activity", "setting": "[2]", "value": "Active"}, {"measurement": "Activity", "setting": "[3]", "value": "Active"}]}
{"smiles": "COCCO[C@@H]1[C@H](O)[C@@H](COP(O)(=S)O[C@H]2[C@@H](OCCOC)[C@H](n3cc(C)c(N)nc3=O)O[C@@H]2COP(O)(=S)O[C@H]2[C@@H](OCCOC)[C@H](n3cc(C)c(=O)[nH]c3=O)O[C@@H]2COP(O)(=S)O[C@H]2[C@@H](OCCOC)[C@H](n3cc(C)c(=O)[nH]c3=O)O[C@@H]2COP(O)(=S)O[C@H]2[C@@H](OCCOC)[C@H](n3cc(C)c(N)nc3=O)O[C@@H]2COP(O)(=S)O[C@H]2[C@@H](O)[C@H](n3cc(C)c(N)nc3=O)O[C@@H]2COP(O)(=S)O[C@H]2[C@@H](O)[C@H](n3cc(C)c(N)nc3=O)O[C@@H]2COP(O)(=S)O[C@H]2C[C@H](n3cc(C)c(=O)[nH]c3=O)O[C@@H]2COP(O)(=S)O[C@H]2[C@@H](O)[C@H](n3cnc4c(=O)[nH]c(N)nc43)O[C@@H]2COP(O)(=S)O[C@H]2[C@@H](O)[C@H](n3cnc4c(N)ncnc43)O[C@@H]2COP(O)(=S)O[C@@H]2[C@H](O)[C@@H](COP(O)(=S)O[C@H]3[C@@H](O)[C@H](n4cnc5c(=O)[nH]c(N)nc54)O[C@@H]3COP(O)(=S)O[C@H]3[C@@H](O)[C@H](n4cnc5c(=O)[nH]c(N)nc54)O[C@@H]3COP(O)(=S)O[C@H]3C[C@H](n4cc(C)c(=O)[nH]c4=O)O[C@@H]3COP(O)(=S)O[C@H]3C[C@H](n4cc(C)c(=O)[nH]c4=O)O[C@@H]3COP(O)(=S)O[C@H]3[C@@H](OCCOC)[C@H](n4cc(C)c(=O)[nH]c4=O)O[C@@H]3COP(O)(=S)O[C@H]3[C@@H](OCCOC)[C@H](n4cc(C)c(N)nc4=O)O[C@@H]3COP(O)(=S)O[C@H]3[C@@H](OCCOC)[C@H](n4ccc(N)nc4=O)O[C@@H]3COP(O)(=S)O[C@H]3[C@@H](OCCOC)[C@H](n4cc(C)c(N)nc4=O)O[C@@H]3COP(O)(=S)O[C@H]3[C@@H](OCCOC)[C@H](n4cc(C)c(N)nc4=O)O[C@@H]3CO)O[C@H]2n2cnc3c(N)ncnc32)O[C@H]1n1cc(C)c(N)nc1=O", "note": "(stereo partly drawn)", "values": [{"measurement": "Activity", "setting": "[1]", "value": "Non-toxic"}, {"measurement": "Activity", "setting": "[2]", "value": "Active"}, {"measurement": "Activity", "setting": "[3]", "value": "Active"}]}
{"smiles": "Cc1cn([C@@H]2O[C@@]3(COP(O)(=S)O[C@H]4[C@H]5OC[C@]4(CO)O[C@H]5n4cc(C)c(N)nc4=O)CO[C@@H]2[C@@H]3OP(O)(=S)OC[C@H]2O[C@@H](n3cnc4c(N)ncnc43)[C@H](O)[C@@H]2OP(O)(=S)OC[C@H]2O[C@@H](n3cnc4c(=O)[nH]c(N)nc43)[C@H](O)[C@@H]2OP(O)(=S)OC[C@H]2O[C@@H](n3cnc4c(=O)[nH]c(N)nc43)[C@H](O)[C@@H]2OP(O)(=S)OC[C@H]2O[C@@H](n3cc(C)c(=O)[nH]c3=O)C[C@@H]2OP(O)(=S)OC[C@H]2O[C@@H](n3ccc(N)nc3=O)[C@H](O)[C@@H]2OP(O)(=S)OC[C@H]2O[C@@H](n3ccc(N)nc3=O)[C@H](O)[C@@H]2OP(O)(=S)OC[C@H]2O[C@@H](n3ccc(N)nc3=O)[C@H](O)[C@@H]2OP(O)(=S)OC[C@H]2O[C@@H](n3cnc4c(=O)[nH]c(N)nc43)[C@H](O)[C@@H]2OP(O)(=S)OC[C@H]2O[C@@H](n3cnc4c(=O)[nH]c(N)nc43)[C@H](O)[C@@H]2OP(O)(=S)OC[C@H]2O[C@@H](n3cc(C)c(=O)[nH]c3=O)C[C@@H]2OP(O)(=S)OC[C@@]23CO[C@@H]([C@H](n4cc(C)c(=O)[nH]c4=O)O2)[C@@H]3OP(O)(=S)OC[C@@]23CO[C@@H]([C@H](n4ccc(N)nc4=O)O2)[C@@H]3O)c(=O)nc1N", "note": "(stereo partly drawn)", "values": [{"measurement": "Activity", "setting": "[1]", "value": "Non-toxic"}, {"measurement": "Activity", "setting": "[2]", "value": "Active"}, {"measurement": "Activity", "setting": "[3]", "value": "Active"}]}
{"smiles": "COC[C@H]1O[C@H]2[C@H](n3cc(C)c(N)nc3=O)O[C@]1(COP(O)(=S)O[C@H]1[C@H]3O[C@H](COC)[C@]1(COP(O)(=S)O[C@H]1C[C@H](n4cc(C)c(=O)[nH]c4=O)O[C@@H]1COP(O)(=S)O[C@H]1[C@@H](O)[C@H](n4cnc5c4N=CNC5N)O[C@@H]1COP(O)(=S)O[C@H]1[C@@H](O)[C@H](n4cnc5c(=O)[nH]c(N)nc54)O[C@@H]1COP(O)(=S)O[C@H]1[C@@H](O)[C@H](n4ccc(N)nc4=O)O[C@@H]1COP(O)(=S)O[C@H]1[C@@H](O)[C@H](n4cnc5c(N)ncnc54)O[C@@H]1COP(O)(=S)O[C@H]1[C@@H](O)[C@H](n4ccc(N)nc4=O)O[C@@H]1COP(O)(=S)O[C@H]1C[C@H](n4cc(C)c(=O)[nH]c4=O)O[C@@H]1COP(O)(=S)O[C@H]1[C@@H](O)[C@H](n4cnc5c(=O)[nH]c(N)nc54)O[C@@H]1COP(O)(=S)O[C@H]1[C@@H](O)[C@H](n4cnc5c(=O)[nH]c(N)nc54)O[C@@H]1COP(O)(=S)O[C@H]1[C@@H](O)[C@H](n4ccc(N)nc4=O)O[C@@H]1COP(O)(=S)O[C@H]1[C@H]4O[C@H](COC)[C@]1(COP(O)(=S)O[C@H]1[C@H]5O[C@H](COC)[C@]1(CO)O[C@H]5n1ccc(=O)[nH]c1=O)O[C@H]4n1cc(C)c(N)nc1=O)O[C@H]3n1ccc(=O)[nH]c1=O)[C@H]2O", "note": "(stereo partly drawn)", "values": [{"measurement": "Tm", "setting": "[4]", "value": 56.9, "unit": "°C"}, {"measurement": "ED50", "setting": "[5]", "value": 29, "unit": "mg/kg"}, {"measurement": "IC50", "setting": "[6]", "value": 6, "unit": "nM"}]}
{"smiles": "Cc1cn([C@@H]2O[C@@]3(COP(O)(=S)O[C@H]4[C@H]5OC[C@]4(COP(O)(=S)O[C@@H]4[C@H](O)[C@@H](COP(O)(=S)O[C@H]6[C@@H](O)[C@H](n7cnc8c(=O)[nH]c(N)nc87)O[C@@H]6COP(O)(=S)O[C@H]6[C@@H](O)[C@H](n7ccc(N)nc7=O)O[C@@H]6COP(O)(=S)O[C@H]6[C@@H](O)[C@H](n7ccc(N)nc7=O)O[C@@H]6COP(O)(=S)O[C@H]6C[C@H](n7cc(C)c(=O)[nH]c7=O)O[C@@H]6COP(O)(=S)O[C@H]6[C@@H](O)[C@H](n7ccc(N)nc7=O)O[C@@H]6COP(O)(=S)O[C@H]6C[C@H](n7cc(C)c(=O)[nH]c7=O)O[C@@H]6COP(O)(=S)O[C@H]6[C@@H](O)[C@H](n7cnc8c(=O)[nH]c(N)nc87)O[C@@H]6COP(O)(=S)O[C@H]6[C@@H](O)[C@H](n7cnc8c(=O)[nH]c(N)nc87)O[C@@H]6COP(O)(=S)O[C@H]6[C@@H](O)[C@H](n7cnc8c(N)ncnc87)O[C@@H]6COP(O)(=S)O[C@H]6[C@H]7OC[C@]6(COP(O)(=S)O[C@H]6[C@H]8OC[C@]6(COP(O)(=S)O[C@H]6[C@H]9OC[C@]6(CO)O[C@H]9n6cc(C)c(=O)[nH]c6=O)O[C@H]8n6cc(C)c(=O)[nH]c6=O)O[C@H]7n6cc(C)c(=O)[nH]c6=O)O[C@H]4n4cnc6c(N)ncnc64)O[C@H]5n4cc(C)c(=O)[nH]c4=O)CO[C@@H]2[C@@H]3O)c(=O)nc1N", "note": "(stereo partly drawn)", "values": [{"measurement": "Activity", "setting": "[1]", "value": "Non-toxic"}, {"measurement": "Activity", "setting": "[2]", "value": "Active"}, {"measurement": "Activity", "setting": "[3]", "value": "Active"}]}
{"smiles": "Cc1cn([C@@H]2O[C@@]3(COP(O)(=S)O[C@H]4[C@H]5OC[C@]4(COP(O)(=S)O[C@@H]4[C@H](O)[C@@H](COP(O)(=S)O[C@H]6[C@@H](O)[C@H](n7cnc8c(=O)[nH]c(N)nc87)O[C@@H]6COP(O)(=S)O[C@H]6[C@@H](O)[C@H](n7ccc(N)nc7=O)O[C@@H]6COP(O)(=S)O[C@H]6[C@@H](O)[C@H](n7ccc(N)nc7=O)O[C@@H]6COP(O)(=S)O[C@H]6C[C@H](n7cc(C)c(=O)[nH]c7=O)O[C@@H]6COP(O)(=S)O[C@H]6[C@@H](O)[C@H](n7ccc(N)nc7=O)O[C@@H]6COP(O)(=S)O[C@H]6C[C@H](n7cc(C)c(=O)[nH]c7=O)O[C@@H]6COP(O)(=S)O[C@H]6[C@@H](O)[C@H](n7cnc8c(=O)[nH]c(N)nc87)O[C@@H]6COP(O)(=S)O[C@H]6[C@@H](O)[C@H](n7cnc8c(=O)[nH]c(N)nc87)O[C@@H]6COP(O)(=S)O[C@H]6[C@@H](O)[C@H](n7cnc8c(N)ncnc87)O[C@@H]6COP(O)(=S)O[C@H]6[C@H]7OC[C@]6(COP(O)(=S)O[C@H]6[C@H]8OC[C@]6(COP(O)(=S)O[C@H]6[C@H]9OC[C@]6(CO)O[C@H]9n6cc(C)c(=O)[nH]c6=O)O[C@H]8n6cc(C)c(=O)[nH]c6=O)O[C@H]7n6cc(C)c(=O)[nH]c6=O)O[C@H]4n4cnc6c(N)ncnc64)O[C@H]5n4cc(C)c(=O)[nH]c4=O)CO[C@@H]2[C@@H]3OP(O)(=S)OC[C@@]23CO[C@@H]([C@H](n4cnc5c(=O)[nH]c(N)nc54)O2)[C@@H]3O)c(=O)nc1N", "note": "(stereo partly drawn)", "values": [{"measurement": "Activity", "setting": "[1]", "value": "Non-toxic"}, {"measurement": "Activity", "setting": "[2]", "value": "Active"}, {"measurement": "Activity", "setting": "[3]", "value": "Active"}]}
